According to ChEMBL document CHEMBL1123211, “Correspondence analysis applied to steroid receptor binding” (J Med Chem, 1986):

The molecules below were run against T1, Glucocorticoid receptor (Homo sapiens) (UniProt P04150) (assay: Relative binding affinity against glucocorticoid receptor).
T1 sequence (whole entry): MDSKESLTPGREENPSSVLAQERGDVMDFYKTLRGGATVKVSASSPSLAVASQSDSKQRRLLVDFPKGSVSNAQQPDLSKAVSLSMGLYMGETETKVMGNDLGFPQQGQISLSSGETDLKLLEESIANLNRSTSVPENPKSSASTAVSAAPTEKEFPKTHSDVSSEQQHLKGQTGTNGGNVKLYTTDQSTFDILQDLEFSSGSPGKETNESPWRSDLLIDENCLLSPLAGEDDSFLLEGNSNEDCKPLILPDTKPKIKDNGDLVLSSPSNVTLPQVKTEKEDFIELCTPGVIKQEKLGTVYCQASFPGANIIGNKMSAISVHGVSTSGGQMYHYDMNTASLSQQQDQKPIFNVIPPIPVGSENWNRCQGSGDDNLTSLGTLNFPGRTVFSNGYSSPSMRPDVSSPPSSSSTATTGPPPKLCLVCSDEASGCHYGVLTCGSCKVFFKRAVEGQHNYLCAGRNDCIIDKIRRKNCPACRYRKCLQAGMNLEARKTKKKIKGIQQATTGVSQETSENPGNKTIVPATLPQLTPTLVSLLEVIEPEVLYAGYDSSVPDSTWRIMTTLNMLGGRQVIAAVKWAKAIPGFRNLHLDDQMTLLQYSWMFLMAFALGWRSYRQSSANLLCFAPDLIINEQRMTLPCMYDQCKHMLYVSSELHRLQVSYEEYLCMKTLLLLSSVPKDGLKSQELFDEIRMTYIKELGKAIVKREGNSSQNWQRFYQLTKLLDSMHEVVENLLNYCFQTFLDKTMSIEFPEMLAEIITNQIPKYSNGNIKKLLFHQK
How it was run: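 Competitive binding: each steroid incubated with receptor-containing cytosol and a radiolabelled marker selective for the receptor. Bound radioactivity separated by dextran-coated charcoal adsorption. The unlabelled radioligand standard curve used 9-10 concentrations; test steroids used 5-6. RBA = 100 × (radioligand conc for 50% displacement ÷ steroid conc for 50% displacement), with reference hormone set to 100. Mean of ≥3 experiments.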

SMILES	Relative binding affinity
CC1(C)CC2C(=C3CCC(=O)C=C31)C=CC1(C)C2CC[C@]1(C)O (stereo partly specified)	1.2
CC(=O)[C@@]1(C)CCC2C3CCC4=CC(=O)CCC4=C3C=CC21C (stereo partly specified)	2.4
C#C[C@]1(O)CC[C@H]2[C@@H]3CCC4=CC(=O)CCC4=C3C=C[C@@]21CC	77
CC12C=CC3=CCCCC3C1CC[C@]2(C)O (stereo partly specified)	38
CCC12CCC3=C4CCC(=O)C=C4CCC3C1CC[C@@H]2O (stereo partly specified)	5.1
C#C[C@]1(O)CCC2C3CCC4=CC(=O)CCC4=C3CCC21CCC (stereo partly specified)	5.5
CC12CCC3C4CCC(=O)C=C4CCC3C1CC[C@@]21CCC(=O)O1 (stereo partly specified)	0.1
CC12CCC3C4CCC(=O)C=C4CCC3C1CC[C@@]21CCS(=O)O1 (stereo partly specified)	0.4
CCC12C=CC3=C4CCC(=O)C=C4CCC3C1CC[C@]2(C)O (stereo partly specified)	155
C#C[C@]1(O)CCC2C3CCC4=CC(=O)CCC4=C3CCC21C (stereo partly specified)	5.7
CC1=C2CCC3C(=C2CCC1=O)C=CC1(C)C3CC[C@]1(C)O (stereo partly specified)	0.5
CC12CCC3=C4CCC(=O)C=C4CCC3C1CC[C@]2(C)O (stereo partly specified)	6
CC(=O)[C@H]1CC[C@H]2[C@@H]3CCC4=CC(=O)CC[C@@H]4[C@H]3CC[C@]12C	0.6
C#C[C@]1(O)CCC2C3CCC4=CC(=O)CCC4C3CCC21CCC (stereo partly specified)	9.8
CC12C=CC3=C4CCC(=O)C=C4CCC3C1CCC2=O (stereo unspecified)	< 0.1
CCCC12CCC3C4CCC(=O)C=C4CCC3C1CC[C@@H]2O (stereo partly specified)	2.1
CC(=O)[C@@]1(C)CCC2C3CCC4=CC(=O)CCC4=C3CCC21C (stereo partly specified)	4.5
CC1CC2=C3C=CC4(C)C(CC[C@]4(C)O)C3CCC2=CC1=O (stereo partly specified)	1.5
C[C@]1(O)CC[C@H]2[C@@H]3CCC4=CC(=O)CCC4=C3C=C[C@@]21C (stereo in doubt; 39)	26
C#C[C@]1(O)CCC2C3CCC4=CC(=O)CCC4=C3C=CC21CCC (stereo partly specified)	6.4
CC12C=CC3=C4CCCC=C4CCC3C1CC[C@]2(C)O (stereo partly specified)	0.3
C[C@]1(O)CC[C@H]2[C@@H]3CCC4=CC(=O)CC[C@@H]4[C@H]3CC[C@@]21C	1.5
C[C@@H]1CC2=CC(=O)CC[C@@H]2[C@H]2CC[C@@]3(C)[C@@H](CC[C@]3(C)O)[C@@H]21	1.4

SMILES	Relative binding affinity
CCCC12CCC3=C4CCC(=O)C=C4CCC3C1CC[C@@H]2O (stereo partly specified)	1.9
C#C[C@]1(O)CCC2C3CCC4=CC(=O)CCC4C3CCC21CC (stereo partly specified)	14
CC12C=CC3=C4CC(=O)CC=C4CCC3C1CC[C@]2(C)O (stereo partly specified)	68
C#C[C@]1(O)CC[C@H]2[C@@H]3CCC4=CC(=O)CCC4=C3C=C[C@@]21C	11
CCCC12C=CC3=C4CCC(=O)C=C4CCC3C1CC[C@@H]2O (stereo partly specified)	6
C#C[C@]1(O)CCC2C3CCC4=CC(=O)CCC4=C3CCC21CC (stereo partly specified)	17
C[C@@H]1CC2=CC(=O)CCC2=C2C=CC3(C)C(CC[C@]3(C)O)C21 (stereo partly specified)	22
C[C@]1(O)CC[C@H]2[C@@H]3CCC4=CC(=O)CCC4=C3C=C[C@@]21C (stereo in doubt; 12)	26
CCC12C=CC3=C4CCC(=O)C=C4C[C@@H](C)C3C1CC[C@]2(C)O (stereo partly specified)	145
CC12CCC3=C4CCC(=O)C=C4CCC3C1CC[C@@]21CCS(=O)O1 (stereo partly specified)	23
CCC12CCC3C4CCC(=O)C=C4CCC3C1CC[C@@H]2O (stereo partly specified)	2.1
CC(=O)[C@@]1(C)CCC2C3CCC4=CC(=O)CCC4C3CCC21C (stereo partly specified)	0.7
CC12CCC3=C4CCC(=O)C=C4CCC3C1CC[C@@]21CCC(=O)O1 (stereo partly specified)	17
CC1(C)CC2=C3C=CC4(C)C(CC[C@]4(C)O)C3CCC2=CC1=O (stereo partly specified)	0.4
CC(=O)[C@H]1CCC2C3CCC4=CC(=O)CCC4=C3CCC21C (stereo partly specified)	5.1
CCC12C=CC3=C4CCC(=O)C=C4CCC3C1CC[C@@H]2O (stereo partly specified)	20
CC12C=CC3=C4CCC(=O)C=C4CCC3C1CC[C@@]21CCC(=O)O1 (stereo partly specified)	62
CC12C=CC3=C4CCC(=O)C=C4CCC3C1CC[C@@]21CCS(=O)O1 (stereo partly specified)	35
C[C@]12CC[C@H]3[C@@H](CCC4=CC(=O)CC[C@@H]43)[C@@H]1CC[C@@H]2O	0.5
C[C@]12CCC3=C4CCC(=O)C=C4CC[C@H]3[C@@H]1CC[C@@H]2O	1.6
C[C@@H]1CC2=CC(=O)CCC2=C2CCC3(C)C(CC[C@]3(C)O)C21 (stereo partly specified)	6.1
CC12C=CC3=C4CCC(=O)C=C4CCC3C1CCC2 (stereo unspecified)	0.5
CC(=O)[C@H]1CCC2C3CCC4=CC(=O)CCC4=C3C=CC21C (stereo partly specified)	1.5
